According to ChEMBL document CHEMBL2150936, “Anticancer activity of small amphipathic β²,²-amino acid derivatives” (Eur J Med Chem, 2012):
Calls of active or inactive are those of the source. The rule behind the calls is not given here.

Experiments:
M14 = experiment: Cytotoxicity against human M14 cells after 4 hrs by MTT assay; assay type: functional, cell-based; details: M14, 4 h
Hs-578T = experiment: Cytotoxicity against human Hs578T cells after 4 hrs by MTT assay; assay type: functional, cell-based
IGROV-1 = experiment: Cytotoxicity against human IGROV1 cells after 4 hrs by MTT assay; assay type: functional, cell-based; details: IGROV-1, 4 h
MCF7 = experiment: Cytotoxicity against human MCF7 cells after 4 hrs by MTT assay; assay type: functional, cell-based; details: MCF7, 4 h
MRC5 = experiment: Cytotoxicity against human MRC5 cells after 4 hrs by MTT assay; assay type: cell-based; details: MRC5, 4 h
Summary of the method: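 MRC-5 embryonic lung fibroblast monolayers in MEM with 10% FBS were seeded at 1 × 10^5 cells/ml, grown overnight, then medium was replaced with compound solution. Exposure was 4 h at 37 °C, 5% CO2, then MTT for 2 h. Formazan was dissolved in acidic isopropanol (0.04 N HCl) and absorbance read at 590 nm. Background-corrected viability was taken relative to medium-only control, with Triton X-100 as positive control.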

SK-MEL-28 = experiment: Cytotoxicity against human SK-MEL-28 cells after 4 hrs by MTT assay; assay type: functional, cell-based; details: SK-MEL-28, 4 h
A498 = experiment: Cytotoxicity against human A498 cells after 4 hrs by MTT assay; assay type: functional, cell-based; details: A498, 4 h
SK-MEL-5 = experiment: Cytotoxicity against human SK-MEL-5 cells after 4 hrs by MTT assay; assay type: functional, cell-based; details: SK-MEL-5, 4 h
HCT-116 = experiment: Cytotoxicity against human HCT116 cells after 4 hrs by MTT assay; assay type: functional, cell-based; details: HCT-116, 4 h
UACC-257 = experiment: Cytotoxicity against human UACC257 cells after 4 hrs by MTT assay; assay type: functional, cell-based; details: UACC-257, 4 h
Ramos [1] = experiment: Selectivity index, ratio of EC50 for human RBC to IC50 for human Ramos cells; assay type: functional
Summary of the method: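 Ramos IC50 came from a 4 h MTT assay: cells at 4 × 10^5 cells/ml in serum-free RPMI-1640, compounds added at once, 37 °C, 2 h MTT, read at 590 nm. RBC EC50 came from hemoglobin release at 405 nm: 1% v/v washed human erythrocytes in PBS, 1 h at 37 °C, Triton X-100 reference. SI = RBC EC50 / Ramos IC50.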

Ramos [2] = experiment: Induction of apoptosis in human Ramos cells assessed as disruption of mitochondrial potential after 1 hr by TMRE based flow cytometry; assay type: functional, cell-based
NCI-H226 = experiment: Cytotoxicity against human NCI-H226 cells after 4 hrs by MTT assay; assay type: functional, cell-based; details: NCI-H226, 4 h
A549 = experiment: Cytotoxicity against human A549 cells after 4 hrs by MTT assay; assay type: functional, cell-based; details: A549, 4 h
TK-10 = experiment: Cytotoxicity against human TK10 cells after 4 hrs by MTT assay; assay type: functional, cell-based; details: TK-10, 4 h
MDA-MB-468 = experiment: Cytotoxicity against human MDA-MB-468 cells after 4 hrs by MTT assay; assay type: functional, cell-based; details: MDA-MB-468, 4 h
CAKI-1 = experiment: Cytotoxicity against human CAKI-1 cells after 4 hrs by MTT assay; assay type: functional, cell-based; details: CAKI-1, 4 h
786-0 = experiment: Cytotoxicity against human 786-0 cells after 4 hrs by MTT assay; assay type: functional, cell-based; details: 786-0, 4 h
OVCAR-8 = experiment: Cytotoxicity against human OVCAR8 cells after 4 hrs by MTT assay; assay type: functional, cell-based; details: OVCAR-8, 4 h
ACHN = experiment: Cytotoxicity against human ACHN cells after 4 hrs by MTT assay; assay type: functional, cell-based
SK-MEL-2 = experiment: Cytotoxicity against human SK-MEL-2 cells after 4 hrs by MTT assay; assay type: functional, cell-based; details: SK-MEL-2, 4 h
SK-OV-3 = experiment: Cytotoxicity against human SKOV3 cells after 4 hrs by MTT assay; assay type: functional, cell-based; details: SK-OV-3, 4 h
NCI/ADR-RES = experiment: Cytotoxicity against human NCI/ADR-RES cells after 4 hrs by MTT assay; assay type: functional, cell-based
HOP-62 = experiment: Cytotoxicity against human HOP62 cells after 4 hrs by MTT assay; assay type: functional, cell-based; details: HOP-62, 4 h
RXF 393 = experiment: Cytotoxicity against human RXF393 cells after 4 hrs by MTT assay; assay type: functional, cell-based; details: RXF 393, 4 h
SW-620 = experiment: Cytotoxicity against human SW620 cells after 4 hrs by MTT assay; assay type: functional, cell-based; details: SW-620, 4 h
NCI-H23 = experiment: Cytotoxicity against human NCI-H23 cells after 4 hrs by MTT assay; assay type: functional, cell-based; details: NCI-H23, 4 h
UACC-62 = experiment: Cytotoxicity against human UACC62 cells after 4 hrs by MTT assay; assay type: functional, cell-based; details: UACC-62, 4 h
OVCAR-3 = experiment: Cytotoxicity against human OVCAR3 cells after 4 hrs by MTT assay; assay type: functional, cell-based; details: OVCAR-3, 4 h
[3] = Cytotoxicity against human […] cells after 4 hrs by MTT assay; assay type: functional, cell-based
OVCAR-5 = experiment: Cytotoxicity against human OVCAR5 cells after 4 hrs by MTT assay; assay type: functional, cell-based; details: OVCAR-5, 4 h
U-251 = experiment: Cytotoxicity against human U251 cells after 4 hrs by MTT assay; assay type: functional, cell-based; details: U-251, 4 h
[4] = read-out: LC50 (the source's name)

SMILES: NCCNC(=O)C(CN)(Cc1ccc2ccccc2c1)Cc1ccc2ccccc2c1
- IC50 (M14): 3.16 µM
- TGI (M14): 3.24 µM
- CC50 (M14; [4]): 6.03 µM
- IC50 (Hs-578T): 3.63 µM
- TGI (Hs-578T): 3.47 µM
- CC50 (Hs-578T; [4]): 7.94 µM
- IC50 (IGROV-1): 3.16 µM
- TGI (IGROV-1): 3.24 µM
- CC50 (IGROV-1; [4]): 7.24 µM
- IC50 (MCF7): 1.35 µM
- TGI (MCF7): 2.24 µM
- CC50 (MCF7; [4]): 5.5 µM
- EC50 (MRC5): 22 µM
- IC50 (SK-MEL-28): 3.47 µM
- TGI (SK-MEL-28): 3.47 µM
- CC50 (SK-MEL-28; [4]): 5.89 µM
- IC50 (A498): 2.82 µM
- TGI (A498): 2.34 µM
- CC50 (A498; [4]): 5.01 µM
- IC50 (SK-MEL-5): 2.82 µM
- TGI (SK-MEL-5): 3.02 µM
- CC50 (SK-MEL-5; [4]): 5.62 µM
- IC50 (HCT-116): 0.65 µM
- TGI (HCT-116): 1.74 µM
- CC50 (HCT-116; [4]): 4.37 µM
- IC50 (UACC-257): 3.39 µM
- TGI (UACC-257): 3.39 µM
- CC50 (UACC-257; [4]): 5.89 µM
- Selectivity Index (Ramos [1]): 112
- Activity (Ramos [2]): Active
- IC50 (NCI-H226): 3.31 µM
- TGI (NCI-H226): 3.39 µM
- CC50 (NCI-H226; [4]): 7.24 µM
- IC50 (A549): 2.51 µM
- TGI (A549): 2.88 µM
- CC50 (A549; [4]): 5.75 µM
- IC50 (TK-10): 3.09 µM
- TGI (TK-10): 3.16 µM
- CC50 (TK-10; [4]): 6.03 µM
- IC50 (MDA-MB-468): 2.75 µM
- TGI (MDA-MB-468): 2.95 µM
- CC50 (MDA-MB-468; [4]): 6.17 µM
- IC50 (CAKI-1): 2.75 µM
- TGI (CAKI-1): 3.02 µM
- CC50 (CAKI-1; [4]): 6.17 µM
- IC50 (786-0): 3.16 µM
- TGI (786-0): 3.31 µM
- CC50 (786-0; [4]): 6.31 µM
- IC50 (OVCAR-8): 3.39 µM
- TGI (OVCAR-8): 3.72 µM
- CC50 (OVCAR-8; [4]): 7.24 µM
- IC50 (ACHN): 2.75 µM
- TGI (ACHN): 2.88 µM
- CC50 (ACHN; [4]): 5.5 µM
- IC50 (SK-MEL-2): 3.63 µM
- TGI (SK-MEL-2): 3.63 µM
- CC50 (SK-MEL-2; [4]): 6.92 µM
- IC50 (SK-OV-3): 3.02 µM
- TGI (SK-OV-3): 3.02 µM
- CC50 (SK-OV-3; [4]): 5.5 µM
- IC50 (NCI/ADR-RES): 3.16 µM
- TGI (NCI/ADR-RES): 3.31 µM
- CC50 (NCI/ADR-RES; [4]): 6.46 µM
- IC50 (HOP-62): 2.82 µM
- TGI (HOP-62): 2.88 µM
- CC50 (HOP-62; [4]): 5.62 µM
- IC50 (RXF 393): 2.69 µM
- TGI (RXF 393): 2.69 µM
- CC50 (RXF 393; [4]): 5.5 µM
- IC50 (SW-620): 0.35 µM
- TGI (SW-620): 0.83 µM
- CC50 (SW-620; [4]): 3.39 µM
- IC50 (NCI-H23): 3.09 µM
- TGI (NCI-H23): 3.24 µM
- CC50 (NCI-H23; [4]): 6.31 µM
- IC50 (UACC-62): 3.31 µM
- TGI (UACC-62): 3.31 µM
- CC50 (UACC-62; [4]): 5.75 µM
- IC50 (OVCAR-3): 2.82 µM
- TGI (OVCAR-3): 2.88 µM
- CC50 (OVCAR-3; [4]): 5.62 µM
- IC50 [3]: 3.63 µM
- TGI [3]: 4.57 µM
- IC50 (OVCAR-5): 2.95 µM
- TGI (OVCAR-5): 3.02 µM
- CC50 (OVCAR-5; [4]): 5.75 µM
- IC50 (U-251): 1.48 µM
- TGI (U-251): 2.14 µM
- CC50 (U-251; [4]): 4.68 µM
